Source: ChEMBL document CHEMBL1147076, “Antitumor activity of MLN8054, an orally active small-molecule inhibitor of Aurora A kinase” (Proc Natl Acad Sci U S A, 2007)
Activity calls are given as the source filed them. The calls are words filed in the database; no cut-off is given here.

Assays:
[1] = biological target: RAC-beta serine/threonine-protein kinase (Homo sapiens) (UniProt P31751); experiment: Activity of human PKBbeta kinase at 1 uM
In short: (§1)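 Single-point screen in a 226-kinase panel run by an outside service. Test compound at 1 μM with ATP at 10 μM in every assay. Other assay conditions are not given.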

[2] = biological target: Mitogen-activated protein kinase 1 (ERK2) (Mus musculus) (UniProt P63085); experiment: Activity of mouse MAPK2 kinase at 1 uM
PC-3 [3] = experiment: Cell cycle arrest in human PC3 cells by accumulation at S phase at 4 uM after 24 hrs by flow cytometry relative to control; assay type: functional
In short: (§2)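 DNA content profiles by flow cytometry of PC-3 prostate tumor cells exposed to drug diluted in DMSO for 24 or 48 h. Phase distribution was compared with DMSO-treated control cells.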

[4] = biological target: Death-associated protein kinase 2 (Homo sapiens) (UniProt Q9UIK4); experiment: Activity of human DAPK2 kinase at 1 uM
In short: (§3)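 Single-point kinase profiling: each kinase in a 226-kinase panel tested with compound at 1 μM and ATP at 10 μM in every assay, run by an external screening service.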

PC-3 [5] = experiment: Cell cycle arrest in human PC3 cells by accumulation at S phase at 1 uM after 24 hrs by flow cytometry relative to control; assay type: functional; in short: as §2
[6] = biological target: Protein kinase C delta type (Homo sapiens) (UniProt Q05655); experiment: Activity of human PKCdelta kinase at 1 uM; in short: as §3
[7] = biological target: Homeodomain-interacting protein kinase 3 (Homo sapiens) (UniProt Q9H422); experiment: Activity of human HIPK3 kinase at 1 uM
[8] = biological target: CDK3/Cyclin E (Homo sapiens) (UniProt P24864+Q00526); experiment: Activity of human CDK3/cyclin E kinase at 1 uM; assay type: protein-complex assay; in short: as §3
[9] = biological target: Ephrin type-A receptor 1 (Homo sapiens) (UniProt P21709); experiment: Inhibition of EphA1 kinase at 1 uM
In short: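 Single-point screen within a 226-kinase panel, with compound at 1 μM and ATP at 10 μM in all assays.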

[10] = biological target: Serine/threonine-protein kinase STK11 (Homo sapiens) (UniProt Q15831); experiment: Activity of human LKB1 kinase at 1 uM
[11] = biological target: Serine/threonine-protein kinase PAK 5 (Homo sapiens) (UniProt Q9P286); experiment: Activity of human PAK5 kinase at 1 uM; in short: as §1
PC-3 [12] = experiment: Cell cycle arrest in human PC3 cells by accumulation at G2/M phase at 1 uM after 24 hrs by flow cytometry relative to control; assay type: functional; in short: as §2
Homo sapiens = species on record: Homo sapiens; experiment: Activity of human CDK5/p35 kinase at 1 uM
[13] = biological target: Platelet-derived growth factor receptor alpha (Homo sapiens) (UniProt P16234); experiment: Activity of human PDGFRalpha kinase at 1 uM; in short: as §1
[14] = biological target: Tyrosine-protein kinase ABL2 (Mus musculus) (UniProt Q4JIM5); experiment: Activity of mouse Arg kinase at 1 uM
In short: (§4)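 Single-concentration screen across a 226-kinase panel run by an outside provider; test compound at 1 μM with 10 μM ATP in every assay. Other conditions not detailed.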

[15] = Inhibition of CAMK2 by radioactive flashplate assay
[16] = biological target: PAS domain-containing serine/threonine-protein kinase (Homo sapiens) (UniProt Q96RG2); experiment: Activity of human PASK kinase at 1 uM; in short: as §3
[17] = biological target: Angiopoietin-1 receptor (Homo sapiens) (UniProt Q02763); experiment: Activity of human Tie2 kinase at 1 uM; in short: as §1
[18] = biological target: Proto-oncogene tyrosine-protein kinase ROS (Homo sapiens) (UniProt P08922); experiment: Activity of human Ros kinase at 1 uM; in short: as §1
[19] = biological target: Mitogen-activated protein kinase 14 (Homo sapiens) (UniProt Q16539); experiment: Activity of human SAPK2a kinase at 1 uM; in short: as §4
[20] = biological target: SRSF protein kinase 2 (Homo sapiens) (UniProt P78362); experiment: Activity of human SRPK2 kinase at 1 uM; in short: as §1
[21] = biological target: Serine/threonine-protein kinase pim-2 (Homo sapiens) (UniProt Q9P1W9); experiment: Activity of human Pim2 kinase at 1 uM; in short: as §1
[22] = Inhibition of CDK2E by radioactive flashplate assay
[23] = biological target: Protein kinase C alpha type (Homo sapiens) (UniProt P17252); experiment: Activity of human PKCalpha kinase at 1 uM; in short: as §1
PC-3 [24] = experiment: Cell cycle arrest in human PC3 cells by accumulation at >4N phase at 4 uM after 24 hrs by flow cytometry relative to control; assay type: functional
[25] = biological target: Tyrosine-protein kinase Fes/Fps (Homo sapiens) (UniProt P07332); experiment: Activity of human Fes kinase at 1 uM; in short: as §3
[26] = biological target: Eukaryotic elongation factor 2 kinase (Homo sapiens) (UniProt O00418); experiment: Activity of human eEF-2K kinase at 1 uM; in short: as §4
PC-3 [27] = experiment: Induction of apoptosis in human PC3 cells assessed as PARP cleavage at 1 uM after 24 hrs by Western blot method; assay type: functional, cell-based
PC-3 [28] = experiment: Antiproliferative activity against human PC3 cells after 96 hrs by BrdU cell proliferation ELISA; assay type: functional, cell-based; conditions: PC-3, 96 h
In short: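 BrdU incorporation proliferation assay on cultured human tumor lines; IC50 values derived from growth inhibition.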

[29] = biological target: Serine/threonine-protein kinase D1 (Homo sapiens) (UniProt Q15139); experiment: Activity of human PKCmu kinase at 1 uM; in short: as §3
[30] = biological target: Tyrosine-protein kinase Lyn (Homo sapiens) (UniProt P07948); experiment: Activity of human Lyn kinase at 1 uM; in short: as §3
[31] = biological target: Calcium/calmodulin-dependent protein kinase type II subunit delta (Homo sapiens) (UniProt Q13557); experiment: Activity of human CaMK2delta kinase at 1 uM; in short: as §3
[32] = biological target: Phosphorylase b kinase gamma catalytic chain, liver/testis isoform (Homo sapiens) (UniProt P15735); experiment: Activity of human PhKgamma2 kinase at 1 uM; in short: as §1
PC-3 [33] = experiment: Cell cycle arrest in human PC3 cells by accumulation at G1 phase at 1 uM after 24 hrs by flow cytometry relative to control; assay type: functional
[34] = biological target: ALK tyrosine kinase receptor (Homo sapiens) (UniProt Q9UM73); experiment: Activity of human ALK kinase at 1 uM
[35] = biological target: Myosin light chain kinase, smooth muscle (Homo sapiens) (UniProt Q15746); experiment: Activity of human MLCK kinase at 1 uM
[36] = biological target: Dual specificity mitogen-activated protein kinase kinase 4 (Mus musculus) (UniProt P47809); experiment: Activity of mouse MKK4 kinase at 1 uM; in short: as §1
[37] = biological target: Serine/threonine-protein kinase MARK1 (Homo sapiens) (UniProt Q9P0L2); experiment: Activity of human MARK1 kinase at 1 uM; in short: as §3
[38] = biological target: Ephrin type-A receptor 7 (Homo sapiens) (UniProt Q15375); experiment: Activity of human EphA7 kinase at 1 uM; in short: as §3
[39] = biological target: Hepatocyte growth factor receptor (Homo sapiens) (UniProt P08581); experiment: Activity of human Met kinase at 1 uM; in short: as §3
[40] = biological target: Ephrin type-B receptor 3 (Homo sapiens) (UniProt P54753); experiment: Activity of human EphB3 kinase at 1 uM
[41] = biological target: Tyrosine-protein kinase receptor TYRO3 (Homo sapiens) (UniProt Q06418); experiment: Activity of human Rse kinase at 1 uM; in short: as §4

Sequence of Serine/threonine-protein kinase pim-2 (Homo sapiens) (Q9P1W9 whole entry, looked up): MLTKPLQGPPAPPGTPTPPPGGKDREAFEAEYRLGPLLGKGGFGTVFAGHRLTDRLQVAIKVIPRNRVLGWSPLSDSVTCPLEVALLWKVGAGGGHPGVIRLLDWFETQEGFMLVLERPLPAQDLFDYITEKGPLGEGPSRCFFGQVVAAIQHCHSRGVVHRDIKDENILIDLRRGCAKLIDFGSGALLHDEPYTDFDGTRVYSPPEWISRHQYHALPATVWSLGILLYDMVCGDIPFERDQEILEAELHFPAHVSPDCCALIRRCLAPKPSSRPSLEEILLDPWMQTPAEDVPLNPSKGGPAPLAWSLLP
Sequence of Angiopoietin-1 receptor (Homo sapiens) (Q02763 whole entry): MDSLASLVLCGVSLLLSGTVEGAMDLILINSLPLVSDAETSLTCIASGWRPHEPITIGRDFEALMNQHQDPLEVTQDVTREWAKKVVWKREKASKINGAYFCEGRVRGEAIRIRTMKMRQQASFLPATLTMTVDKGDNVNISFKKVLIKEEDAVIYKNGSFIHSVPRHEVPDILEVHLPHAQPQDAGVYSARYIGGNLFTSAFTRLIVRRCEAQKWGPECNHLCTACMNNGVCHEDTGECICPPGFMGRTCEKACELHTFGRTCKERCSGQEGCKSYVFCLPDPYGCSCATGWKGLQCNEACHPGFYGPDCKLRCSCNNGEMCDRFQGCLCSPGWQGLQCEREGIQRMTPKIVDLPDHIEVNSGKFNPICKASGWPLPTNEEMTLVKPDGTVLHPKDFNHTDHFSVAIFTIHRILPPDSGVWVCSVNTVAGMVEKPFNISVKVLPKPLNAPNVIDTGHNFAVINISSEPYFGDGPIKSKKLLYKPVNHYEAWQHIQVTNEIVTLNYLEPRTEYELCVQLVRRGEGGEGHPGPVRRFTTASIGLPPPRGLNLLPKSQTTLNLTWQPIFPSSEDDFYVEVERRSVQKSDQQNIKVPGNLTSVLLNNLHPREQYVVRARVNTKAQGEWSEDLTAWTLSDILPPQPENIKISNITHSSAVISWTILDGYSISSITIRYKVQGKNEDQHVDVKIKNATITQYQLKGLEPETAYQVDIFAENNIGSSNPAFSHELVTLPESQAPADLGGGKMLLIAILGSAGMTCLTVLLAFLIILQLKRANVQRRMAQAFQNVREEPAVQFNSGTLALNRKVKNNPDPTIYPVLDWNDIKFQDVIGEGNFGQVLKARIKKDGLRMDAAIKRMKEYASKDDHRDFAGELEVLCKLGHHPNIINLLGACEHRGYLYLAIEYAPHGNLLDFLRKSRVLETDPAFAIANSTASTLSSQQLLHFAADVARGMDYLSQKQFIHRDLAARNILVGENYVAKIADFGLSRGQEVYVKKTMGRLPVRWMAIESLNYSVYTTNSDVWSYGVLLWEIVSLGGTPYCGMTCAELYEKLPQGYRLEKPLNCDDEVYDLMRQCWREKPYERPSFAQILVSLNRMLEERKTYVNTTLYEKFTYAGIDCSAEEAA
Sequence of Death-associated protein kinase 2 (Homo sapiens) (Q9UIK4 whole entry, looked up): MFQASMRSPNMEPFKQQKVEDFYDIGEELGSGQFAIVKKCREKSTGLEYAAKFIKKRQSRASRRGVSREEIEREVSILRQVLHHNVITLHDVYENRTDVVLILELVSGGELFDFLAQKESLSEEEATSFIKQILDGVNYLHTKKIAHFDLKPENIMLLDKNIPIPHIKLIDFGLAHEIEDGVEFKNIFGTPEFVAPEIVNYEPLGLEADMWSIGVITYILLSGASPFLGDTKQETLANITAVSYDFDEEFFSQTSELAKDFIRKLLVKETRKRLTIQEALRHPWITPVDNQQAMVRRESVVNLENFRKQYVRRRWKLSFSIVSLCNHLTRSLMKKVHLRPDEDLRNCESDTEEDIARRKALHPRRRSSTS
Sequence of SRSF protein kinase 2 (Homo sapiens) (P78362 whole entry, looked up): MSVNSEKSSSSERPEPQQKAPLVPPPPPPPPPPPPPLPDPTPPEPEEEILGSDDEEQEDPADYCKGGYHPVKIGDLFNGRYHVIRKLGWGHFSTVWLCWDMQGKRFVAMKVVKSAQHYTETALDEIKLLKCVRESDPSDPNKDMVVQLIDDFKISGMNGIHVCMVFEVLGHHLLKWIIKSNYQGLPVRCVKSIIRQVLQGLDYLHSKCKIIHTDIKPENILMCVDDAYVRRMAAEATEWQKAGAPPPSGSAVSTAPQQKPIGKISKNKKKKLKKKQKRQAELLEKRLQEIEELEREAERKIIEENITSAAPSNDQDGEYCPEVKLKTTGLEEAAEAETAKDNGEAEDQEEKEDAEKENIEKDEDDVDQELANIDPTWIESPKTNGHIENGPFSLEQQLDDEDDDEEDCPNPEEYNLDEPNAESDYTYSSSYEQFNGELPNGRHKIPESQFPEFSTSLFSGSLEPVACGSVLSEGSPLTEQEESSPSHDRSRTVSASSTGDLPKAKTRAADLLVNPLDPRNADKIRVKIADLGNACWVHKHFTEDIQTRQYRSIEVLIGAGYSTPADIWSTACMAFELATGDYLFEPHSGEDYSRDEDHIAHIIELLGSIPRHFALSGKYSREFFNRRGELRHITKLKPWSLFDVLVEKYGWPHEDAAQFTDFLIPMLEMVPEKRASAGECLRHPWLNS
Sequence of Mitogen-activated protein kinase 14 (Homo sapiens) (Q16539 whole entry): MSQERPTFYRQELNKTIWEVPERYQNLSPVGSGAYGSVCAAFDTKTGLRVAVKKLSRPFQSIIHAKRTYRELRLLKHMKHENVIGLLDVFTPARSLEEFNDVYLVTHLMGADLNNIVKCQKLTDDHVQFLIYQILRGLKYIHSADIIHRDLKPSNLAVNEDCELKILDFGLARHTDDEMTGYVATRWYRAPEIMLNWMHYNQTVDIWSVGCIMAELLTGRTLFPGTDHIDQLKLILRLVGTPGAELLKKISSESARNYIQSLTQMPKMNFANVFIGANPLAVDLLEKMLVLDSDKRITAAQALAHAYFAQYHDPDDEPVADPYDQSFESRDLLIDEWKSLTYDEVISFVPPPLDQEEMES
Sequence of Serine/threonine-protein kinase PAK 5 (Homo sapiens) (Q9P286 whole entry, looked up): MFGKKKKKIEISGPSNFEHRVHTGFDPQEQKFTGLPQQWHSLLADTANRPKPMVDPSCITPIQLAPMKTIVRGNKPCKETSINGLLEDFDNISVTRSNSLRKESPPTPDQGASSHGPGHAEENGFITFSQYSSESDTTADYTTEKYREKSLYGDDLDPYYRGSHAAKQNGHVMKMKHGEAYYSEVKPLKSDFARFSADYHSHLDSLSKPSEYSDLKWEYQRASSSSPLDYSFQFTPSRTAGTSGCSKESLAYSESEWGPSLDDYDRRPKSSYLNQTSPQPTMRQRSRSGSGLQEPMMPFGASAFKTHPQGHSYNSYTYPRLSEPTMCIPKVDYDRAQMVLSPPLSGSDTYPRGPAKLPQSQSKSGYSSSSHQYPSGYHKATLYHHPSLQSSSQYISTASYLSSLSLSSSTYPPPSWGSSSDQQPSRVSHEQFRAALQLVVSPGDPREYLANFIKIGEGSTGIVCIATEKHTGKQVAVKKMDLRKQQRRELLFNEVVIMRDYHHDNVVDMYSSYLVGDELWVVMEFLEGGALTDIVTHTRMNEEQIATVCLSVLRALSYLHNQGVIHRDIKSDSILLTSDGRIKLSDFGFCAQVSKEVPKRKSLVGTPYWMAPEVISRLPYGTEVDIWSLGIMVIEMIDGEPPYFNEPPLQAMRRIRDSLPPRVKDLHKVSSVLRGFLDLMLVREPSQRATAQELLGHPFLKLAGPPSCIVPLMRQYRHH
Sequence of Calcium/calmodulin-dependent protein kinase type II subunit delta (Homo sapiens) (Q13557 whole entry, canonical isoform): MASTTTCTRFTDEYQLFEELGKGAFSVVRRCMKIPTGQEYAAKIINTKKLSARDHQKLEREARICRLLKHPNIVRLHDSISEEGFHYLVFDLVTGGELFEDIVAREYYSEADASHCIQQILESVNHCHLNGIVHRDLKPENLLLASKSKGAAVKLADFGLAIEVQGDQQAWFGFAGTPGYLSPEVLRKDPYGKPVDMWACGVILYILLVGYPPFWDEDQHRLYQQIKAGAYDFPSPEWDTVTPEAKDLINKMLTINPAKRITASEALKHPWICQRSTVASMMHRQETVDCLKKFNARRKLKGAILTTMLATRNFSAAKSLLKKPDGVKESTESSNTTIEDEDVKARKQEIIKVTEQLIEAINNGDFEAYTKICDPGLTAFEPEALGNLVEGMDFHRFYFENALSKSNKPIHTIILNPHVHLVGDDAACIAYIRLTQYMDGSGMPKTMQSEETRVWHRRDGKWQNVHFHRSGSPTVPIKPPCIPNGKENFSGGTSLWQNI
Sequence of Protein kinase C delta type (Homo sapiens) (Q05655 whole entry, looked up): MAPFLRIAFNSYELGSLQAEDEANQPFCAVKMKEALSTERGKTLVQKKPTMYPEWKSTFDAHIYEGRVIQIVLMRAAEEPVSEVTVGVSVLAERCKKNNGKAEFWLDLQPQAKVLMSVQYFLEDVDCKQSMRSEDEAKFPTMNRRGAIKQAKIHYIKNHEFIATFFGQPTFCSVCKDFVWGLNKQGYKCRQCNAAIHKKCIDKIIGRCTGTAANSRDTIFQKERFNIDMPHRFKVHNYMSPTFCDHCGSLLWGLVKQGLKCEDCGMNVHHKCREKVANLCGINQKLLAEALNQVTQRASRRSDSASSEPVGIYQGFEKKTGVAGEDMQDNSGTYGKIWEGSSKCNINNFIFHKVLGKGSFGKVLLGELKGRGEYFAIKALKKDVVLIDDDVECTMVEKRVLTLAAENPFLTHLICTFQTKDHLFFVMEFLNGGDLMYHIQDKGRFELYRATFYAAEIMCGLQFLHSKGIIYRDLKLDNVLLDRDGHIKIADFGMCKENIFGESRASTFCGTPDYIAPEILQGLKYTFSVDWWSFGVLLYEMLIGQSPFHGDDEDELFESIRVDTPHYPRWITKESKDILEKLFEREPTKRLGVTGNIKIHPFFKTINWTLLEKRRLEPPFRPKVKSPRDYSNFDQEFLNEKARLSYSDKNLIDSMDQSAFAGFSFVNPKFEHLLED

O=C(O)c1ccc(Nc2ncc3c(n2)-c2ccc(Cl)cc2C(c2c(F)cccc2F)=NC3)cc1 [MLN-8054]
Activity [1]: 104% | Activity [2]: 105% | Activity (PC-3 [3]): 13.2% | Activity [4]: 103% | Activity (PC-3 [5]): 14.9% | Activity [6]: 109% | Activity [7]: 111% | Activity [8]: 105% | inhibition [9]: 71% | Activity [10]: 101% | Activity [11]: 100% | Activity (PC-3 [12]): 45.4% | Activity (Homo sapiens): 100% | Activity [13]: 110% | Activity [14]: 63% | IC50 [15]: > 100 µM | Activity [16]: 114% | Activity [17]: 51% | Activity [18]: 88% | Activity [19]: 105% | Activity [20]: 87% | Activity [21]: 101% | IC50 [22]: > 100 µM | Activity [23]: 108% | Activity (PC-3 [24]): 5% | Activity [25]: 133% | Activity [26]: 123% | Activity (PC-3 [27]): Active | IC50 (PC-3 [28]): 0.79 µM | Activity [29]: 112% | Activity [30]: 46% | Activity [31]: 123% | Activity [32]: 98% | Activity (PC-3 [33]): 36.1% | Activity [34]: 95% | Activity [35]: 95% | Activity [36]: 120% | Activity [37]: 106% | Activity [38]: 67% | Activity [39]: 140% | Activity [40]: 95% | Activity [41]: 56%
